Screening results from PubChem BioAssay.
OX1R antag-1 – antagonists of human orexin 1 receptor (OX1R); Orexin/Hypocretin receptor type 1 (Homo sapiens), O43613; actives 1.8% (n = 330,000); inhibition, % at 6.6 µM; OX1R-expressing cells, FRET antagonist read-out; in the data active = inhibition mostly above about 38%, no sharp cut-off; inactive = mostly below about 40%;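 note: 0% = agonist challenge alone and 100% = reference antagonist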
Target sequence (O43613 whole entry, looked up): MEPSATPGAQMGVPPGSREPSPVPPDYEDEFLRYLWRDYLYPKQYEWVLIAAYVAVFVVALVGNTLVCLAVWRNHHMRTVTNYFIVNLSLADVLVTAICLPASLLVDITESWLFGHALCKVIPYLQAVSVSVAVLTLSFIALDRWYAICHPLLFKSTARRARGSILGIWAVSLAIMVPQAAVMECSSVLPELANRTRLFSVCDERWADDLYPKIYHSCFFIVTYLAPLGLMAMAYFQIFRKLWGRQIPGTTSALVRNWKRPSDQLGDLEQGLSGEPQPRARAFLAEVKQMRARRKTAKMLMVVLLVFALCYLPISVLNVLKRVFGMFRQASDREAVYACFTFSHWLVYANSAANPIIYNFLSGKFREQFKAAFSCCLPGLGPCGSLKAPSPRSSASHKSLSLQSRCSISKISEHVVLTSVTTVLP
TAAR1 ag – human TAAR1 agonists, primary screen, Fluo-8 calcium fluorescence, CHO RD-HGA16 cells | Trace amine-associated receptor 1 (Homo sapiens), Q96RJ0 | vehicle wells 0%, saturating PEA agonist 100% | activation, % at 3 µM | actives 0.99% (n = 360,000) | AID 624467, 2012;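 active = activation above the mean activation of all test compounds in the run plus 3 SD, cut at about 38% in these data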
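Benchmarks: low control DMSO, high control PEA (EC100); System: CHO RD-HGA16 cells carrying human TAAR1 plus Gα16; Detection: Fluo-8 fluorescence, 5 s baseline then 140 s kinetic read; Schedule: 17-24 h plating, Fluo-8 75 min 37 °C, 30 min RT; Read-out basis: % activation from peak over basal fluorescence ratio, DMSO-to-PEA scaled.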
CHO parental Ca – ATP-evoked calcium signal inhibitors, parental CHO, primary screen, counter-screen for OX1R antagonist project, cell-based, fluorescence, Fluo-8 calcium dye; parental CHO-K1, ATP-induced calcium, Fluo-8 fluorescence; inhibition, % at 5.6 µM; actives 0.63% (n = 330,000); AID 463079, 2010;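 active = inhibition above that plate's mean sample inhibition plus 3 SD, cut at about 26% in these data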;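 note: 0% = ATP-challenged DMSO wells and 100% = DMSO wells without ATP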
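Assay system – parental CHO cells · Reagent – ATP stimulus · Detection – intracellular calcium via Fluo-8 no-wash fluorescent dye · Evaluation – percent inhibition of ATP-evoked calcium rise, normalized to controls · Controls – ATP wells versus no-ATP DMSO wells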
OX1R antag-2 – OX1R (HCRTR1) antagonists, primary screen, fluorescence, CHO/OX1R cells, Fluo-8 calcium, orexin A; inhibition, % at 5 µM; Fluo-8 calcium fluorescence; Orexin/Hypocretin receptor type 1 (Homo sapiens), O43613; AID 434989, 2010; actives 0.43% (n = 330,000);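 active = inhibition above its plate's threshold, mean inhibition of all tested compounds on the plate plus 3 SD, cut at about 37% in these data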;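 note: 0% = orexin A challenge wells and 100% = SB-334867-A antagonist wells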
TAAR1 antagonist – human TAAR1 antagonists, primary screen, Fluo-8 calcium fluorescence, CHO RD-HGA16 cells. antagonist. actives 1.5% (n = 360,000). inhibition, % at 3 µM. Trace amine-associated receptor 1 (Homo sapiens), Q96RJ0;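 active = inhibition above a per-plate cutoff, the mean inhibition of test compounds on that plate plus 3 SD, cut at about 49% in these data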;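 note: 0% = DMSO plus EC80 beta-PEA response and 100% = DMSO alone without agonist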
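Test system: RD-HGA16 CHO cells with stable hTAAR1 and Gα16 / Probe or stimulus: EC80 β-phenethylamine stimulus / Times: seeding 17-24 h prior, 75-min 37 °C, 30-min RT dye loading / Detection: Fluo-8 calcium-sensitive fluorescence / Read-out basis: % inhibition scaled between DMSO and EC80 PEA controls / Repeats: singlicate, one well per test compound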
GPR7 antag – GPR7 receptor antagonists, primary screen, cell-based, fluorescence, single concentration | inhibition, % at 4.4 µM | actives 1.1% (n = 290,000) | GPR7-expressing cells, fluorescence antagonist assay | AID 1861, 2009 | Neuropeptides B/W receptor type 1 (Homo sapiens), P48145; in the data active = inhibition above about 16%, passing the limit was not always enough;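 note: cells stimulated with the agonist NPW; 0% = agonist with vehicle and 100% = vehicle without agonist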
Target sequence (P48145 whole entry, looked up): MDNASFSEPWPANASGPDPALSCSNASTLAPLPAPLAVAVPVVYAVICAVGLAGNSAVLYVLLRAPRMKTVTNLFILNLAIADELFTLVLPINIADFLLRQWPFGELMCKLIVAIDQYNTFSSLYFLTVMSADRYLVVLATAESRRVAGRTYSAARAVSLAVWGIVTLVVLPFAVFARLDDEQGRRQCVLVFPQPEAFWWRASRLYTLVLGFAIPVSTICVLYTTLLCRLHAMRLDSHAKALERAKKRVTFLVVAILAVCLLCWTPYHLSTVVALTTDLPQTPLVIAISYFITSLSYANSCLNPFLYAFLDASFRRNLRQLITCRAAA
GPR7 antag cf – GPR7 receptor antagonists, confirmation, cell-based, fluorescence, single concentration; AID 1952, 2009; actives 52% (n = 2,400); inhibition, % at 4.4 µM; shares compounds with GPR7 antag; GPR7-expressing cells, calcium fluorescence antagonist mode; in the data active = inhibition above about 24%;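 note: stimulated with the GPR7 agonist NPW; 0% = agonist plus vehicle and 100% = vehicle alone without agonist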
MCHR1 antag – MCHR1 antagonists in cells, counter-screen for GPR7 antagonist project, cell-based, fluorescence, human; inhibition, % at 4.4 µM; shares compounds with GPR7 antag; AID 2148, 2009; actives 62% (n = 2,400); MCHR1-expressing cells, fluorescence antagonist assay; in the data active = inhibition above about 22%;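 note: 0% = vehicle with agonist and 100% = vehicle without agonist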
Active calls of the source: *; . = not tested or not shown. Rows were chosen to be rich in hits. Some 4.6% of all compounds tested hit in one or more screens of this group.

SMILES | OX1R antag-1 | TAAR1 ag | CHO parental Ca | OX1R antag-2 | TAAR1 antagonist | GPR7 antag | GPR7 antag cf | MCHR1 antag
c1ccc(Nc2nnc(-c3cccnc3)s2)cc1 | 3 | 1 | 11 | -20 | 1 | 41* | -1 | 14
CC(C)[C@@H](C(=O)OCC(=O)Nc1ccc2c(c1)OCO2)N1C(=O)c2ccccc2C1=O | 34 | 23 | -34 | -23 | 15 | -2 | . | .
COc1ccc(-c2csc(Nc3ccc(S(=O)(=O)Nc4cc(C)on4)cc3)n2)cc1 | 40* | -2 | 5 | 10 | 18 | -8 | . | .
COC(=O)CCN(C1CCCCC1)S(=O)(=O)c1ccc(S(=O)(=O)NC2CCCCC2)cc1 | 13 | 18 | 4 | -16 | 1 | 40* | 51* | 32*
COC(=O)C1=C(C)N(Cc2ccc(C(F)(F)F)cc2)C(=NCc2ccc(OC)cc2)NC1c1ccccc1C(F)(F)F (centres undefined) | . | 14 | . | . | -15 | . | . | .
O=C1c2cc(Cl)ccc2OC2(CCNCC2)C12CC(c1ccc(Cl)cc1)=NO2 (centres undefined) | 19 | . | -2 | -22 | . | . | . | .
COc1ccc(C(=O)C2CCN(C(=O)Nc3ccccc3C)CC2)cc1 | 13 | 5 | -2 | -15 | -8 | 5 | . | .
CCC(CC)C(=O)N(C)c1c(C)nc2c(OCc3cc(Cl)cc(Cl)c3)cccn12 | . | 2 | . | . | -2 | . | . | .
CC1=C(C)CS(=O)N(c2ccc(S(N)(=O)=O)cc2)C1 (centres undefined) | 19 | 34 | -8 | 4 | 5 | 1 | . | .
CC(C)c1ccccc1NC(=S)NCc1ccncc1 | 11 | 1 | -4 | -3 | -4 | -8 | . | .
CN(C)CCCN(C(=O)c1ccc(S(=O)(=O)N(C)C2CCCCC2)cc1)c1nc2ccc(Br)cc2s1 | 13 | 32 | 4 | -5 | 28 | 22* | 50* | 55*
Cn1ccnc1C1CCCCN1Cc1nc(-c2ccc(Cl)cc2)no1 (centres undefined) | 21 | 1 | -1 | -31 | -9 | 26* | 34* | 22*
COc1cc(NC(=O)C(C)Oc2ccccc2)ccc1NC(=O)COc1ccccc1 (centres undefined) | 32 | 0 | -7 | -16 | 16 | -14 | . | .
Cc1ccc(OCCOCCN2CCN(C)CC2)c(C(C)(C)C)c1 | 9 | 5 | -9 | 2 | -15 | -6 | . | .
Cc1ccc(C2N(c3ccccc3)C(=S)N3CCCN23)cc1 (centres undefined) | 39 | 6 | -8 | -18 | 7 | 24* | 14 | 6
Cc1ccc(S(=O)(=O)N2CC3C(=O)C[C@@H](c4ccccc4)N(S(=O)(=O)c4ccccc4Cl)C3CC2c2ccccc2)cc1 (some centres undefined) | . | 0 | . | . | 13 | . | . | .
COc1cccc(-c2ccc(SCC(=O)c3ccccc3)nn2)c1 | 26 | 5 | 4 | -23 | 26 | 12 | . | .
Cc1ccc(-n2ccnc(SCC(=O)NCCc3ccccc3)c2=O)cc1F | 17 | 37* | -17 | -5 | -37 | . | . | .
Fc1ccc(C(c2nnnn2C2CCCC2)N(Cc2ccco2)CC2CCCO2)cc1 (centres undefined) | 6 | 8 | -13 | -32 | -22 | 32* | 44* | 53*
NC(=O)NC(=O)COC(=O)[C@H](Cc1ccccc1)NC(=O)c1cccs1 | 8 | 5 | 1 | -4 | -26 | -10 | . | .
N#CCCn1cc(/C=N/O)c(-c2ccc(-c3ccccc3)cc2)n1 | 23 | 1 | 0 | 6 | 6 | 27* | 31* | 42*
CC1CCC(C(C)C)C(OC(=O)COC(=O)c2cccn2C)C1 (centres undefined) | 15 | 6 | -12 | -15 | 36 | 10 | . | .
C1=CCC(CN2CCN(C3CCCCCC3)CC2)CC1 (centres undefined) | 16 | 2 | -7 | 14 | -17 | 30* | 23 | 38*
CCc1ccccc1NC(=O)COc1ccc(C(=S)N2CCCC2)cc1 | 46* | 4 | -15 | -1 | 9 | 23* | -9 | 2
O=C(C[C@H]1CC[C@@H]2[C@H](COC[C@H](O)CN2C(=O)c2cnccn2)O1)NCc1ccc(Cl)cc1 | . | 1 | . | . | -7 | . | . | .
SMILES | OX1R antag-1 | TAAR1 ag | CHO parental Ca | OX1R antag-2 | TAAR1 antagonist | GPR7 antag | GPR7 antag cf | MCHR1 antag
COC(=O)C(C(=O)OC)c1ccc(-n2cccc2)cc1 | 26 | 0 | -4 | -10 | -8 | 35* | 12 | 9
O=C(NCCc1c[nH]c2ccccc12)c1ccc([N+](=O)[O-])cc1 | 18 | 2 | 2 | 17 | 12 | 31* | 30* | 26*
COc1cccc(Cn2cccc(NC(=O)Nc3cccc(C#N)c3)c2=O)c1 | 50 | 5 | -16 | -6 | 23 | 27* | 26* | 67*
Cc1c(Cc2c(Cl)cccc2Cl)c(=O)ccn1C(C)c1ccccc1 (centres undefined) | . | 24 | . | . | 12 | 35* | 27* | 25*
O=[N+]([O-])c1ccc(S(=O)(=O)N(CC(O)CN2CCCCC2)c2ccccc2)cc1 (centres undefined) | 48* | 3 | -15 | -2 | 4 | 5 | . | .
O=C(OCC(=O)N1CCN(c2ccccc2)CC1)c1ccc(O)cc1O | 19 | 4 | 2 | 4 | -28 | 26* | 15 | 6
O=C(CCCc1cccs1)N1CCN(S(=O)(=O)c2ccccc2Br)CC1 | 13 | 8 | -6 | -27 | 6 | 29* | 11 | 25*
O=C(Nc1ccc2nc3n(c(=O)c2c1)CCCC3)c1cccc([N+](=O)[O-])c1 | 38 | 1 | -16 | -19 | 4 | -8 | . | .
COc1cccc(NC(=O)Nc2nc(-c3ccc(OC)c(OC)c3)cs2)c1 | 71* | 28 | 71* | 73* | 82* | 74* | 92* | 93*
Oc1ccccc1OCC(O)c1ccccc1 (centres undefined) | 7 | 0 | 4 | -10 | -17 | -8 | . | .
O=C1c2cccc(OCC(=O)N3CCCc4ccccc43)c2CCN1Cc1ccc(F)cc1 | 31 | 17 | -14 | -6 | 56* | 28* | 41* | 77*
